Test results reported in PubChem BioAssay AID743208 (The Scripps Research Institute Molecular Screening Center, 2013).
The whole screen tested about 2,100 compounds, of which about 30 (1%) were called active.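 Rule for the calls: active = inhibition above about 20% chosen separately for each screening run (limit read from the data); inactive = the rest.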 These entries were drawn from the full list.

The compounds below were run against Disintegrin and metalloproteinase domain-containing protein 10 (Homo sapiens) (UniProt O14672) (assay: blockers of ADAM10 peptide cleavage – biochemical, QFRET, triplicate, confirmation (AID 743208;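 note: 0% = DMSO wells and 100% = marimastat wells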)). Details: EDANS fluorescence, at 6.95 µM, hits give high values.
Chain of Disintegrin and metalloproteinase domain-containing protein 10 (Homo sapiens) (O14672 214-748 limits assumed): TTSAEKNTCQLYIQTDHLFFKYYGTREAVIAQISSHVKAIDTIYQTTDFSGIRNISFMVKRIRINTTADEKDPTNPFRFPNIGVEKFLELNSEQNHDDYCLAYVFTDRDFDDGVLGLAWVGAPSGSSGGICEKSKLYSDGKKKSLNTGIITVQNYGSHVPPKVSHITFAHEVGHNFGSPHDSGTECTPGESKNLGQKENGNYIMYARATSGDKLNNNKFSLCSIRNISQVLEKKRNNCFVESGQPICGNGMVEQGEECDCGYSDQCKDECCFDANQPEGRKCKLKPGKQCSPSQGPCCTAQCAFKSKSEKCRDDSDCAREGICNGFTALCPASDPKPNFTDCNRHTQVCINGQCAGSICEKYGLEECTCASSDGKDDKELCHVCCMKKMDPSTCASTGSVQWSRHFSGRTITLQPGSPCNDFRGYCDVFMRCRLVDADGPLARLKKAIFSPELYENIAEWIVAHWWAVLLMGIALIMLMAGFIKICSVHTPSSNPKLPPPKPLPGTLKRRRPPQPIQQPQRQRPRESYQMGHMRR
In short: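 Material – human ADAM10 protease with quenched EDANS/DABCYL DM2 peptide · Quantity – ADAM10 at 20 nM (2X solution) · Buffer or medium – HEPES/Brij buffer, pH 7.5 · Doses – 6.95 µM single dose · Schedule – compound-enzyme preincubation 30 min, then 3 h substrate reaction, both 25 °C · Measured by – fluorescence 359/460 nm · Read-out – % inhibition relative to DMSO and marimastat wells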

inhibition, inactive:
COc1cc(Cl)c(S(=O)(=O)N2CCN(Cc3ccc4c(c3)OCO4)CC2)cc1Cl 3.51%, O=C(/C=C/c1ccc(F)cc1)NC(=S)NNC(=O)c1cccnc1 0.49%, O=C(CC(O)(C(F)(F)F)C(F)(F)F)Nc1ccc(Cl)c(Cl)c1 2.03%, CCOc1ccc(N2C(=O)CC(N(CCc3ccc(OC)c(OC)c3)C(=S)Nc3ccccc3)C2=O)cc1 (stereo unspecified) 0.13%, CC(C)(C)OC(=O)CNC(=O)c1[nH]cnc1C(=O)N[C@@H](Cc1ccccc1)C(=O)OCc1ccccc1 6.97%, COc1cccc(C2CC(c3ccccc3)=NN2S(=O)(=O)c2ccccc2)c1OC (stereo unspecified) 4.77%, Cc1cc(C)cc(NC(=S)NCCc2c[nH]c3ccccc23)c1 2.41%, COc1ccc(NS(=O)(=O)c2ccc(C)c(C(=O)NNC(=O)c3csc(N4CCOCC4)n3)c2)cc1 2.95%, CCC1(C)Cc2c(sc3nnn(CC(=O)Nc4ccc(Cl)cc4)c(=O)c23)CO1 (stereo unspecified) 6.24%, O=C(CSC1=NCCS1)Nc1nc(-c2ccccc2)cs1 0.24%, COc1ccc(C(N)c2csc(NC(=O)Nc3cccc(C(F)(F)F)c3)n2)cc1 (stereo unspecified) 3.14%, O=C1NC(Nc2nc3ccccc3s2)(C(F)(F)F)C(=O)N1C1CCCCC1 (stereo unspecified) 3.12%, Cc1cc(C)cc(NC(=O)CSCc2cnn(-c3ccccc3)c2-n2cccc2)c1 7.84%, Cc1ccc(OCc2nnc(SC/C=C/c3ccccc3)n2Cc2ccco2)cc1 5.61%, CC(C)(C)N1C(=O)[C@H]2[C@@H](c3ccc(Br)cc3)N3C(=O)N(c4cccc(Cl)c4)C(=O)[C@@]3(C)[C@H]2C1=O 2.62%, O=C(Nc1cccc(S(=O)(=O)Nc2ccc(Cl)cc2)c1)c1ccc2c(c1)OCCO2 8.03%, O=C(NCc1ccccc1)c1onc(CSc2nc3ccccc3[nH]2)c1C(=O)NCc1ccccc1 5.46%, CC(C)Oc1ccc(CC(=O)NNC(=S)Nc2ccc(Br)cc2)cc1 3.54%, COC(=O)C1NN=C(C(=O)c2ccc(Br)cc2)C1c1cccc(Br)c1 (stereo unspecified) 3.07%, COc1ccc(C(=O)NNC(=S)NC(=O)c2ccccc2)cc1 0.52%, COc1ccc([C@H]2CC(=O)C=C(c3ccc(OC(F)(F)F)cc3)C2)cc1OC 1.68%, COc1cc(/C=C2/SC(=S)N(Cc3ccccc3)C2=O)cc(OC)c1O 7.56%, O=C(Oc1cccc(N2C(=O)C3C4c5ccccc5C(c5ccccc54)C3C2=O)c1)c1ccco1 (stereo unspecified) 3.26%, CC1(C)C=Cc2c(ccc3c2OC[C@@H](c2ccc(O)cc2O)C3)O1 9.96%, CCOc1cc(/C=N/NC(=O)c2cc(-c3ccccc3)nc3ccccc23)ccc1O 9.93%, C=C(C)COc1ccc(-c2n[nH]c(C)c2-c2ccccc2)c(O)c1 5.81%, Cc1cccc(CCNS(=O)(=O)c2ccc(S(=O)(=O)NC3CCCC3)cc2)c1 0.65%, Cc1ccccc1-n1c(SCC(=O)Nc2cccc3ccccc23)nc(O)cc1=O -0.12%, COc1ccccc1CC1(C)C(=O)Nc2ccc(OC(F)(F)F)cc21 (stereo unspecified) 0.74%, O=C(OCc1ccc(-c2ccccc2)cc1)c1cccc(O)c1 12.8%, O=S(=O)(c1cccc(S(=O)(=O)N2CCC(n3nnc4ccccc43)CC2)c1)N1CCCCC1 0.35%, COc1cccc(NC(=O)CN2CCN(c3nc(-c4cccc(OC)c4)cs3)CC2)c1 8.73%, C=CCC[C@@H](Cc1ccc(F)cc1)C(=O)O[C@H](CNC(=O)[C@H](CC=C)CC(=O)N(CCO)Cc1ccccc1)c1ccccc1 11.4%, COc1cccc(NC(=O)C2C(c3ccccc3)C2(Cl)Cl)c1 (stereo unspecified) 5.98%, CCOc1cc(NC(=O)c2ccccc2C(=O)O)c(OCC)cc1NC(=O)c1ccccc1F 3.74%, O=C(Cc1ccc(Cl)c(Cl)c1)Nc1ccc(SC(F)F)cc1 7.73%, COc1cccc(CC2(CO)CCCN(Cc3ccc(OC(F)F)cc3)C2)c1 (stereo unspecified) -1.93%, Cc1cc(O)ccc1-c1cc(C(=O)NCc2cc(C(F)(F)F)cc(C(F)(F)F)c2)[nH]n1 1.37%, Cn1nc(C(F)(F)F)c(C(=O)Nc2cccc(C(F)(F)F)c2)c1SCc1ccc(Cl)cc1 7.28%, CCC(C)(C)c1ccc(Oc2ccc(NC(=O)COC(=O)C3=COCCO3)cc2)cc1 9.01%, Cc1[nH]c2ccccc2c1C(=O)COC(=O)c1c(-c2ccccc2)noc1C 3.43%, Cn1c(CNc2nc(-c3ccccc3)cs2)nnc1SCC(=O)c1ccccc1 0.21%, COc1cc(/C=N/n2c(C)n[nH]c2=S)ccc1OCc1ccccc1 -0.86%, COc1ccc(C(CCN(Cc2ccc(OC)c(OC)c2)C(=O)CCl)c2ccccc2)cc1 (stereo unspecified) 2.71%, O=S(=O)(c1ccccc1)N(Cc1cccc(F)c1)c1ccccc1 3.92%, Cc1ccc(N(NC(=O)C(C)(C)O)C(=O)c2ccccc2)cc1C 0.68%, Cc1ccc(C)c(NC(=S)NNC(=O)c2csc(C)c2)c1 3.38%, Cc1ccc(/C=N/NC(=O)CSc2nc3ccccc3o2)cc1 0.27%, COc1ccc(OCCCn2cccc2/C=C2/C(=N)N3OC(C)=CC3=NC2=O)cc1 1.45%, COc1ccc(C(=O)NN2C(=O)C3C(c4ccccc4)C=CC(c4ccccc4)C3C2=O)cc1 (stereo unspecified) 6.22%, COc1ccc(S(=O)(=O)N2CCN(C(C)C(=O)Nc3ccc(C(C)C)cc3)CC2)cc1 (stereo unspecified) 4.39%, COc1ccc(C2CC(c3ccccc3)=NN2C(=O)COC(=O)COc2ccccc2)cc1 (stereo unspecified) 8.14%, O=C(CSCc1ccc(Br)cc1)Nc1ccc(S(=O)(=O)N2CCCCCC2)cc1 7.76%, Cc1cnc(C(=O)OCc2c(C)cc(C(C)(C)C)cc2C)cn1 0.57%, Cc1cc(Nc2ccccc2)n(C(=O)c2ccc(N)cc2)n1 2.25%, CCCCCc1c(-c2ccc(OC)c(OC)c2)ncn1CCc1ccccc1OC 5.03%, O=C(CC1SC(=Nc2ccccc2)N(Cc2ccccn2)C1=O)Nc1cccc(Cl)c1 (stereo unspecified) 7.51%, CC(C)(C)c1ccc(S(=O)(=O)NCC2CCN(C(=O)C(=O)c3cc4ccccc4o3)CC2)cc1 6.76%, CCCC(=O)n1nc(NCc2ccc(OC)cc2)nc1NCc1ccc(OC)cc1 9.12%, O=C1[C@H]2[C@@H](c3ccc(F)cc3)N3C(=O)N(c4ccc(C(F)(F)F)cc4)C(=O)[C@@]3(Cc3ccccc3)[C@H]2C(=O)N1C1CCCCC1 8.51%, CN(C)S(=O)(=O)c1cccc(NC(=O)COC(=O)C2(c3ccccc3F)CCCC2)c1 2.23%, O=C(NC(Cc1c[nH]c2ccccc12)C(=O)N/N=C/c1ccc(Br)cc1)c1cccs1 (stereo unspecified) 9.54%, S=c1[nH]cc(-c2ccc(Cl)cc2)n1-c1ccccc1 1.28%, COC(=O)[C@@]12C[C@@H](CC(=O)NCCCCc3ccccc3)C(=O)N(CCc3ccc(OC)c(OC)c3)C1=CCC(C)(C)C2 5.78%, O=C(COC(=O)CCCSc1nc2ccccc2[nH]1)Nc1ccc(Oc2ccccc2)cc1 10.7%, COc1ccc([C@@H]2[C@@H]3C(=O)N(C(C)(C)C)C(=O)[C@@H]3[C@]3(Cc4ccccc4)C(=O)N(c4cccc(Br)c4)C(=O)N23)cc1 5.88%, CC1(Cc2cccc(C#N)c2)C(=O)Nc2ccc(-c3cccc(C(F)(F)F)c3)cc21 (stereo unspecified) 10.6%, Cc1ccc(NC(=O)c2nc[nH]c2C(=O)N[C@@H](CCCCNC(=O)OC(C)(C)C)C(=O)OC(C)(C)C)cc1 11.2%, O=Cc1cn(CCOc2ccc(F)cc2)c2ccccc12 2.15%, CCOc1ccc(Nc2oc(Cc3ccccc3)nc2C#N)cc1 1.49%, N/C(Cc1ccc([N+](=O)[O-])cc1)=N\OC(=O)COc1ccc2ccccc2c1 3.81%, CC(C)(C)OC(=O)N1CCC(NC(=O)c2[nH]cnc2C(=O)N[C@@H](Cc2ccccc2)C(=O)OCc2ccccc2)CC1 9.68%, Cc1cc(C)cc(NS(=O)(=O)c2ccc(Oc3ncc(C(F)(F)F)cc3Cl)cc2)c1 10.8%, Cc1ccc(S(=O)(=O)N2CCN(C(=O)COC(=O)c3c(C)cc(C)cc3C)CC2)c(C)c1 5.29%, Cc1ccc(S(=O)(=O)N(CC(=O)Nc2cccnc2)c2ccc(Br)cc2)cc1 2.78%, COc1ccc(Cl)cc1NC(=O)CN(C)C(=O)CCCc1c[nH]c2ccccc12 3.45%, O=C(NCCc1ccc(Cl)cc1Cl)c1cc([N+](=O)[O-])c[nH]c1=O 0%, C=CC[C@H](CC(=O)N(CCO)Cc1ccccc1)C(=O)N[C@@H](COC(=O)[C@@H](CC=C)Cc1ccc(F)cc1)Cc1ccccc1 8.13%, COc1cc(C2CC(=O)N3CN(Cc4ccccc4)CSC3=C2C#N)ccc1OCc1ccccc1 (stereo unspecified) 5.28%, CC(N=Cc1nc(-c2ccccc2)oc1O)c1ccccc1 (stereo unspecified) 2.54%, C=CCC[C@@H](Cc1ccc(F)cc1)C(=O)OC[C@H](Cc1c[nH]c2ccccc12)NC(=O)[C@@H](CC=C)CC(=O)N(CCO)Cc1ccccc1 10.1%, COc1ccc(Cl)cc1NC(=O)COC(=O)C(CC(C)C)N1C(=O)C2CC=CCC2C1=O (stereo unspecified) 2.32%, Cc1cccc(C2c3[nH]c4ccccc4c3CCN2C(=O)c2cc(-c3cccn3C)n[nH]2)n1 (stereo unspecified) 6.14%, N#Cc1nc(Cc2cccc3ccccc23)oc1NCc1ccc2c(c1)OCO2 6.72%, C#CCN(C[C@H]1[C@H](OC(=O)NC2CCCC2)[C@H](OC(=O)NC2CCCC2)C[C@H]2C(=O)N(c3ccccc3)C(=O)[C@@H]12)S(=O)(=O)c1ccc(C)cc1 2.92%, Cc1ccc(NS(=O)(=O)c2ccc(C)c(NC(=O)COc3ccc4ccccc4c3)c2)c(C)c1 9.74%, O=C(CNC(=O)c1ccc(Cl)cc1Cl)NCC(=O)Nc1ccccc1N1CCOCC1 0.46%, CCOc1ccc(Br)cc1S(=O)(=O)Nc1ccc(C(=O)OC(C)C(=O)N(C)c2ccccc2)cc1 (stereo unspecified) 9.44%, CCC(C(=O)OCC(=O)Nc1ccccc1-c1ccccc1)c1ccccc1 (stereo unspecified) 2.14%, Cc1csc(NC(=S)Nc2cccc(Cl)c2)n1 7.9%, CC(C)Oc1cc(F)ccc1-c1cc(C(=O)Nc2cccc(Cl)c2)[nH]n1 9.22%, c1ccc2c(CCN3CCNC[C@H]3Cc3cccc4ccccc34)cccc2c1 5.45%, COc1cc(/C=N/O)cc(Br)c1OS(=O)(=O)c1ccc(C)cc1 2.32%, O=C1[C@H]2[C@@H](c3ccc(C(F)(F)F)cc3)N[C@]3(CCCN(Cc4ccc(Br)cc4)C3=O)[C@H]2C(=O)N1Cc1ccccc1 6.04%, CC(C)(C)c1ccc(C(=O)Nc2cc(Cl)c(Br)cc2C(=O)O)cc1 3.89%, CC(C)C(=O)Nc1cccc(NC(=S)NC(=O)C(c2ccccc2)c2ccccc2)c1 7.37%
